Experimental data from ChEMBL document CHEMBL1149630, “Damipipecolin and damituricin, novel bioactive bromopyrrole alkaloids from the Mediterranean sponge Axinella damicornis” (2007).
Activity calls are given as the source filed them. The calls are words filed in the database; no cut-off is given here.

Columns and labels:
[1] = tested on: PC-12; experiment: Effect on 5-HT/CaCl2 induced increase in intracellular calcium level in PC12 cells pretreated for 5 mins at 1 ug/ml after 20 mins in relative to control; type: functional
Outline: (§1)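 Cells on poly-L-lysine coverglass, loaded with 10 μM fura-2-AM (1 h, 37 °C), washed, held 1 h. In Ca2+/Mg2+-free Locke's solution pH 7.4, 1 μg/ml compound added for 5 min, then 200 μM 5-HT plus 2.5 mM CaCl2 at 10 min. 340/380 nm ratio recorded ≥20 min; rise vs 0.1% DMSO or water control set to 100%; three independent experiments, mean ± SD.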

[2] = tested on: PC-12; experiment: Cytotoxicity against PC12 cells at 10 ug/ml after 72 hrs by MTT assay; type: functional, cell-based
Outline: (§2)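 Cells exposed 72 h to a range of concentrations; viability by MTT colorimetric read at 595 nm after overnight incubation at 37 °C. PC12 grown in DMEM/10% FCS/5% horse serum; HeLa and L5178y in RPMI 1640/10% FCS; all at 37 °C, 5% CO2.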

[3] = tested on: HeLa; experiment: Cytotoxicity against HeLa cells at 10 ug/ml after 72 hrs by MTT assay; type: functional, cell-based; settings: Homo sapiens; outline: as §2
[4] = tested on: HEK293; experiment: Effect on 5-HT/CaCl2 induced increase in intracellular calcium level in HEK cells pretreated for 5 mins at 1 ug/ml after 20 mins in relative to control; type: functional, cell-based; settings: Homo sapiens; outline: as §1
[5] = tested on: L5178Y; experiment: Cytotoxicity against L5178y cells at 10 ug/ml after 72 hrs by MTT assay; type: functional, cell-based; outline: as §2
[6] = tested on: Neuron; experiment: Effect on NMDA/CaCl2 induced increase in intracellular calcium level in rat neuronal cells pretreated for 5 mins at 1 ug/ml after 20 mins in relative to control; type: functional
Outline: (§3)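 Rat cortical neurons were fura-2-loaded (4 μM, 1 h, 37 °C) and preincubated 5 min with 0.1, 1 or 10 µg/ml compound in Ca/Mg-free Locke's, pH 7.4. They were stimulated at 10 min with 200 µM NMDA plus 2.5 mM CaCl2. The fura-2 340/380 ratio change was followed for 20 min and set relative to the vehicle control (100%).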

[7] = tested on: Primary neuron; experiment: Effect on 5-HT/CaCl2 induced increase in intracellular calcium level in rat primary neuronal cells pretreated for 5 mins at 0.01 ug/ml after 20 mins in relative to control; type: functional, cell-based
Outline: (§4)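 Rat cortical neurons from E17–18 Wistar embryos were grown serum-free on poly-L-lysine glass. They were loaded with 4 μM fura-2-AM for 1 h at 37 °C. Cells were preincubated 5 min with compound (0.01–10 µg/ml) in Ca/Mg-free Locke's, pH 7.4. 200 µM 5-HT plus 2.5 mM CaCl2 was added at 10 min. The 340/380 ratio increase was imaged over 20 min as % of DMSO/water control, ±SD of 3–5 experiments, ~90 cells each.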

[8] = tested on: Primary neuron; experiment: Effect on 5-HT/CaCl2 induced increase in intracellular calcium level in rat primary neuronal cells pretreated for 5 mins at 10 ug/ml after 20 mins in relative to control; type: functional, cell-based; outline: as §4
[9] = tested on: Neuron; experiment: Effect on NMDA/CaCl2 induced increase in intracellular calcium level in rat neuronal cells pretreated for 5 mins at 10 ug/ml after 20 mins in relative to control; type: functional; outline: as §3
[10] = Effect on 5-HT/CaCl2 induced increase in intracellular calcium level in rat primary neuronal cells pretreated for 5 mins at 0.3 ug/ml after 20 mins in relative to control; type: functional, Primary neuron; outline: as §4
[11] = Effect on 5-HT/CaCl2 induced increase in intracellular calcium level in rat primary neuronal cells pretreated for 5 mins at 0.1 ug/ml after 20 mins in relative to control; type: functional, Primary neuron; outline: as §4
[12] = tested on: Neuron; experiment: Effect on L-glutamic acid/CaCl2 induced increase in intracellular calcium level in rat neuronal cells pretreated for 5 mins at 1 ug/ml after 20 mins in relative to control; type: functional
Outline: (§5)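 Rat cortical neurons were loaded with 4 μM fura-2-AM, then preincubated 5 min with 0.1, 1 or 10 µg/ml compound in Ca/Mg-free Locke's, pH 7.4. 200 µM L-glutamic acid plus 2.5 mM CaCl2 was added at 10 min. The 340/380 nm ratio increase was recorded over 20 min and expressed as % of vehicle control.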

[13] = tested on: Primary neuron; experiment: Effect on 5-HT/CaCl2 induced increase in intracellular calcium level in rat primary neuronal cells pretreated for 5 mins at 3 ug/ml after 20 mins in relative to control; type: functional, cell-based; outline: as §4
[14] = Effect on 5-HT/CaCl2 induced increase in intracellular calcium level in rat primary neuronal cells pretreated for 5 mins at 1 ug/ml after 20 mins in relative to control; type: functional, Primary neuron; outline: as §4
[15] = tested on: Neuron; experiment: Effect on L-glutamic acid/CaCl2 induced increase in intracellular calcium level in rat neuronal cells pretreated for 5 mins at 10 ug/ml after 20 mins in relative to control; type: functional; outline: as §5
[16] = tested on: Suberites domuncula; experiment: Effect on 5-HT/CaCl2 induced increase in intracellular calcium level in Suberites domunculas sponge cell pretreated for 5 mins at 1 ug/ml in relative to control
[17] = tested on: Neuron; experiment: Effect on NMDA/CaCl2 induced increase in intracellular calcium level in rat neuronal cells pretreated for 5 mins at 0.1 ug/ml after 20 mins in relative to control; type: functional; outline: as §3
[18] = tested on: Suberites domuncula; experiment: Effect on 5-HT/CaCl2 induced increase in intracellular calcium level in Suberites domunculas sponge cell pretreated for 5 mins at 0.1 ug/ml in relative to control
[19] = tested on: Primary neuron; experiment: Effect on 5-HT/CaCl2 induced increase in intracellular calcium level in rat primary neuronal cells pretreated for 5 mins at 0.1 ug/ml after 10 mins; type: functional, cell-based
[20] = Effect on 5-HT/CaCl2 induced increase in intracellular calcium level in rat primary neuronal cells pretreated for 5 mins at 0.03 ug/ml after 20 mins in relative to control; type: functional, Primary neuron; outline: as §4
[21] = tested on: Neuron; experiment: Effect on L-glutamic acid/CaCl2 induced increase in intracellular calcium level in rat neuronal cells pretreated for 5 mins at 0.1 ug/ml after 20 mins in relative to control; type: functional; outline: as §5

## C[N+]1(C)C[C@H](OC(=O)c2cc(Br)c[nH]2)C[C@@H]1C(=O)[O-] [DAMITURICIN]
[1]
  Activity: 43.8%
[2]
  Activity: Not toxic
[3]
  Activity: Not toxic
[4]
  Activity: inactive
[5]
  Activity: Not toxic

## O=C(O[C@@H]1CCN[C@@H](C(=O)O)C1)c1cc(Br)c[nH]1 [DAMIPIPECOLIN]
[6]
  Activity: 70.4%
[7]
  Activity: inactive
[8]
  Activity: inactive
[9]
  Activity: 105.9%
[10]
  Activity: 29.7%
[11]
  Activity: 11.2%
[12]
  Activity: 90.5%
[13]
  Activity: inactive
[2]
  Activity: Not toxic
[14]
  Activity: 38%
[15]
  Activity: 96.6%
[16]
  Activity: inactive
[17]
  Activity: 114.1%
[3]
  Activity: Not toxic
[18]
  Activity: inactive
[19]
  Activity: Active
[20]
  Activity: 71.6%
[21]
  Activity: 83.3%
[5]
  Activity: Not toxic
